In ChEMBL document CHEMBL1145946, “Novel lavendamycin analogues as potent HIV-reverse transcriptase inhibitors: synthesis and evaluation of anti-reverse transcriptase activity of amide and ester analogues of lavendamycin” (J Med Chem, 2003):

Legend:
[1] = system: H9; assay: Cellular cytotoxicity against human lymphocytic cell lines H-9.; assay type: functional
Outline: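 H-9 and CCRF-CEM human lymphocytic lines subcultured in complete RPMI 1640 with 10% FCS, without ConA or β-mercaptoethanol, at 6.25 × 10^5 and 2 × 10^6 cells/mL. Triplicate wells given a range of analogue concentrations at 37 °C, 5% CO2 for 48 h, then MTT 4-6 h, read at 600 nm. CC50 by linear interpolation versus untreated cells; data from both lines pooled.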

[2] = organism: Mus musculus; assay: Cellular cytotoxicity in normal mouse spleen stimulated with concanavalin A; assay type: functional
Outline: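 Normal murine spleen cells at 2.5 × 10^6 or 5 × 10^6 cells/mL in complete RPMI 1640 with 10% FCS, stimulated with ConA 2.5 µg/mL. Analogue range added in triplicate, incubated 48 h at 37 °C, 5% CO2. MTT then added for 4-6 h, formazan dissolved in acidified 2-propanol, OD at 600 nm. CC50 by linear interpolation against untreated controls.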

[3] = molecular target: Human immunodeficiency virus type 1 reverse transcriptase (Human immunodeficiency virus 1, UniProt Q72547); assay: Inhibitory activity against HIV-reverse transcriptase (HIV-RT)

SMILES | CC50 [1] [µM] | CC50 [2] [µM] | IC50 [3] [µM]
CC(=O)NC1=CC(=O)c2ccc(-c3[nH]c(C(=O)OCCOP(=O)(O)O)cc4c5ccccc5nc3-4)nc2C1=O | 27 | 29 | 3
CCCCOC(=O)c1cc2c([nH]c3ccccc32)c(-c2ccc3c(n2)C(=O)C(NC(=O)CCC)=CC3=O)n1 [LAV12] | 50 | 81 | 5.8
CC(=O)NC1=CC(=O)c2ccc(-c3[nH]c(C(=O)O)cc4c5ccccc5nc3-4)nc2C1=O | 81 | 47 | 13.3
COC(=O)c1[nH]c(-c2ccc3c(n2)C(=O)C(NC(C)=O)=CC3=O)c2nc3ccccc3c-2c1C | 31 | 62 | 15.1
CC(=O)NC1=CC(=O)c2ccc(-c3[nH]c(C(N)=O)cc4c5ccccc5nc3-4)nc2C1=O | 95 | 50 | 12.7
